The term viability denotes a read-out of living cells in per cent, often relative to untreated cells. Usually inhibition stands for the relative decrease from the control value, in per cent.

The source made the active and inactive calls.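 The calls were made as follows, unless noted: active = viability at or below 10% of carrier control in both of two separate runs; inconclusive = viability at or below 10% in only one of the two runs; inactive = the rest.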

The record followed here is PubChem BioAssay.

A short description of assay [1]: Her2 expression decrease, cell viability multiplex – SKBR3 breast tumor cells, AlphaScreen, ATP viability, primary screen (AID 461;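 active = Her2 level under about 52% in both replicate screens, with viability over 70% of control, limit read from the data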;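 as to Her2 level: lower value means less Her2 protein in the cells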;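 as to viability: percent of carrier control wells set as 100% viability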). The conditions noted are these: SKBR3 Her2 protein level, 18-24 h, measured here: SKBR3 viability, ATP luminescence, at 10 µM. In general terms: Alpha assays give light when donor and acceptor beads are brought close together.
Assay [2] concerns the target Receptor tyrosine-protein kinase erbB-2 (Homo sapiens) (UniProt P04626). The description is as above. Particulars: 18-24 h, at 10 µM, stronger effect = lower value.
The nature of assay [3]: reduced viability of SK-BR-3 breast cancer cells – cell-based, 24 h, human, pilot screen (AID 572).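 Also: compound exposure lasted between 18 and 24 h rather than exactly 24 h; 100% = carrier-treated control wells.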 The conditions noted are these: SK-BR-3 viability, CellTiter-Glo luminescence, at 10 µM, stronger effect = lower value. On the technique in general: ATP-based viability assays read luminescence as a measure of living cells.
Assay [4] in a line: HUVEC growth inhibition – cell-based, human, primary screen (AID 575;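 active = viability at or below 30% in both replicate assays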;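 also: 100% = median of untreated cell wells with 0.1% DMSO on each plate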). The conditions noted are these: HUVEC proliferation, CellTiter-Glo luminescence, 72 h; at 10 µM; stronger effect = lower value. The procedure, abridged:
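Assay system: primary human umbilical vein endothelial cells / Buffer or medium: endothelial basal medium with 2% FBS plus growth supplements / Compound dosing: one dose, 10 µM final, 0.1% DMSO / Timing: 72 h treatment at 37 °C / Signal: CTG luminescence / Benchmarks: 32 DMSO-only cell-control wells (high), 32 MePR drug-control wells (low) per plate / Plate: collagen-coated 384-well format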

A short description of assay [5]: H69AR cell proliferation blockers – human, duplicate replicates, primary screen (AID 580;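 active = viability at or under a set limit in both replicates, limit being median viability minus 3 SD, cut at about 48% in these data, passing the limit was not always enough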;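 also: 100% = mean luminescence of untreated wells and 0% = no signal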). Particulars: H69AR lung tumor cells viability, ATP luminescence, 72 h; at 10 µM; stronger effect = lower value.
Assay [6] can be described thus: MRP1 drug-resistance reversers in H69AR cells – cell-based, doxorubicin co-treatment, pilot screen (AID 601;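 active = viability loss from added drug above about 55%, and viability with drug at most 40%, in both replicates, limit read from the data, passing the limit was not always enough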). The conditions noted are these: CellTiter-Glo, 72 h, at 10 µM; for differential viability (reversal): stronger effect = higher value.
The nature of assay [7]: yeast transport mutant growth inhibition pilot in 384-well plates, post-Golgi transport modulator project (AID 636; in the data active = inhibition above about 31%). Particulars: absorbance 615 nm, about 18 h, stronger effect = higher value.
Assay [8] is described as follows: growth suppression of yeast trafficking mutant, preliminary HTS, modulators of trafficking downstream of Golgi apparatus project, 1536-format plate, OD 615 nm (AID 637; in the data active = inhibition above about 30%). Particulars: yeast transport mutant growth, absorbance 615 nm, 18 h; stronger effect = higher value.
[9] abbreviates: H69AR cells + 2 uM doxorubicin, measured here: viability with 2 uM doxorubicin, stronger effect = lower value.
The mark [10] stands for this setting: H69AR cells, compound alone cytotoxicity.

Sequence of Receptor tyrosine-protein kinase erbB-2 (Homo sapiens) (P04626 whole entry, looked up): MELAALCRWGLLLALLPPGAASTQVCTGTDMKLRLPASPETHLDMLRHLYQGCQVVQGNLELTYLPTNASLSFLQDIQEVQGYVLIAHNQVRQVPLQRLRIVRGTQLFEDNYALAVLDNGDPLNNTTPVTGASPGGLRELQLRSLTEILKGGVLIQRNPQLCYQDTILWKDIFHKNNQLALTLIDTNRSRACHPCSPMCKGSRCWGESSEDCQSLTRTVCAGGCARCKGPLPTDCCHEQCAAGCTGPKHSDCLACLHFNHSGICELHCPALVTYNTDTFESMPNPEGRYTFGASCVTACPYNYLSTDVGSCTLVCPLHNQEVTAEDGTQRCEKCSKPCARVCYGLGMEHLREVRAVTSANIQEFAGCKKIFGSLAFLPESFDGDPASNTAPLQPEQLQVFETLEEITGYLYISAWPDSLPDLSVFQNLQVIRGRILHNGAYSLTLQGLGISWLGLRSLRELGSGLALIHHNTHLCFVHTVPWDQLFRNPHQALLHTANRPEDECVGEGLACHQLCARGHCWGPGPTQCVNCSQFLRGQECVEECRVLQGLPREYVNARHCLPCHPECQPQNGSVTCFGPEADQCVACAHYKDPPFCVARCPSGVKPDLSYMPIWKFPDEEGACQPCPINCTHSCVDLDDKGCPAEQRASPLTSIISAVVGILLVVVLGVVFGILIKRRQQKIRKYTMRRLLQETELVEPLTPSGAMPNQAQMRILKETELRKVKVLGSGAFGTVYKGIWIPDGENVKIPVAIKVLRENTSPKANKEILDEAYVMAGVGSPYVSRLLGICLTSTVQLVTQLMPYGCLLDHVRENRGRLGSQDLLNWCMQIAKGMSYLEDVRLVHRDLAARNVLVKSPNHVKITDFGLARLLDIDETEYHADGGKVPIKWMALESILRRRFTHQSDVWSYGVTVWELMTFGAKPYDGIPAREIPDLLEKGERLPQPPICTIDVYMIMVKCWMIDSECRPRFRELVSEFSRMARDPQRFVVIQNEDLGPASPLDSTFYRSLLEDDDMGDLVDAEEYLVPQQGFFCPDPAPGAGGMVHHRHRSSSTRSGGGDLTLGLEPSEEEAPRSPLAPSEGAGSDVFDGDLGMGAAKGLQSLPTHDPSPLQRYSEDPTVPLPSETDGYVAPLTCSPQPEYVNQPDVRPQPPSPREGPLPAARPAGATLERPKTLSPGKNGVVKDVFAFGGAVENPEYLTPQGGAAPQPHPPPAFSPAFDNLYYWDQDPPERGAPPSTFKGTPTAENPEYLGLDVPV

As for `Cc1ccccc1-c1nc(CN2CCC(C(=O)NCc3cccnc3)CC2)c(C)o1`, the viability was 88.5% in assay [1]; 88.5% (inactive) in assay [3]; 85.7% (inactive) in assay [4]; 87.1% (inactive) in assay [5]; 86.3% in assay [6] (setting [9]); 87.1% in assay [6] (setting [10]). Besides, in assay [2], the Her2 level is 82.5% (inactive). Also, the differential viability (reversal) in assay [6] (H69AR cells + 2 uM doxorubicin) is 0.825% (inactive). Further, the inhibition in assay [7] was -1.71% (inactive); in assay [8] it was 0% (inactive).
`COc1ccc(NC(=O)C(C)NS(=O)(=O)c2ccccc2)cc1Cl` (stereo not given): the viability in assay [1] is 92%; in assay [3], 92% (inactive); in assay [4], 98.4% (inactive); in assay [5], 97.7% (inactive); in assay [6] (setting [9]) it was 91%; in assay [6] (setting [10]), 97.7%. The Her2 level in assay [2] is 99% (inactive). Further, in assay [6] (H69AR cells + 2 uM doxorubicin), the differential viability (reversal) is 6.73% (inactive). In addition, the inhibition in assay [7] was -3.87% (inactive); in assay [8] it was -6.19% (inactive).
As to `CCOC(=O)c1ccc(S(=O)(=O)NC2CCCCCCC2)n1C`, the viability was 113% in assay [1]; 113% (inactive) in assay [3]; 86.9% (inactive) in assay [4]; 104% (inactive) in assay [5]; 107% in assay [6] (setting [9]); 104% in assay [6] (setting [10]). Further, the Her2 level in assay [2] was 70% (inactive). For the same compound, the differential viability (reversal) in assay [6] (H69AR cells + 2 uM doxorubicin) is -3.18% (inactive). Moreover, the inhibition in assay [7] is -1.49% (inactive); in assay [8], 1.11% (inactive).
In the case of `CCN(CC)CCN1C(=O)C(=O)/C(=C(/O)c2c(C)[nH]c(C(=O)OC)c2C)C1c1ccccc1OC` (stereo not given), the viability is 104% in assay [1]; 104% (inactive) in assay [3]; 84.6% (inactive) in assay [4]; 68.3% (inactive) in assay [5]; 89.5% in assay [6] (setting [9]); 68.3% in assay [6] (setting [10]). Also, the Her2 level in assay [2] was 117% (inactive). Moreover, the differential viability (reversal) in assay [6] (H69AR cells + 2 uM doxorubicin) is -21.3% (inactive). In addition, the inhibition was -0.26% (inactive) in assay [7] and -4.5% (inactive) in assay [8].
For the compound `CC(C)C(NC(=O)c1ccccc1NC(=O)c1ccco1)C(=O)O` (stereo not given), the viability in assay [1] was 114%; in assay [3], 114% (inactive); in assay [4], 94.8% (inactive); in assay [5], 91.6% (inactive); in assay [6] (setting [9]), 89.1%; in assay [6] (setting [10]) it was 91.6%. Besides, the Her2 level in assay [2] is 77.5% (inactive). Further, the differential viability (reversal) in assay [6] (H69AR cells + 2 uM doxorubicin) was 2.44% (inactive). Further, the inhibition in assay [7] is -8.24% (inactive); in assay [8] it was 6.98% (inactive).
Take `CN(C)C(=O)c1ccc(COc2ccccc2Br)o1`: the viability in assay [1] was 110%; in assay [3], 110% (inactive); in assay [4], 88.5% (inactive); in assay [5] it was 90.7% (inactive); in assay [6] (setting [9]), 77.8%; in assay [6] (setting [10]), 90.7%. Further, the Her2 level in assay [2] is 84% (inactive). The differential viability (reversal) in assay [6] (H69AR cells + 2 uM doxorubicin) is 13% (inactive). For the same compound, the inhibition in assay [7] was -9.05% (inactive); in assay [8] it was 0.48% (inactive).
Take `COC(=O)c1cc(S(=O)(=O)N2CCC(C)CC2)ccc1F`: the viability in assay [1] was 71%; in assay [3], 71% (inactive); in assay [4], 88.6% (inactive); in assay [5], 88.2% (inactive); in assay [6] (setting [9]), 89.2%; in assay [6] (setting [10]), 88.2%. In assay [2], the Her2 level was 104% (inactive). Besides, the differential viability (reversal) in assay [6] (H69AR cells + 2 uM doxorubicin) was -1.02% (inactive). Moreover, the inhibition in assay [7] was -3.51% (inactive); in assay [8] it was 2.79% (inactive).
`Cc1ccc(-c2nc(CS(=O)CC(=O)NCCN(CC(C)C)CC(C)C)c(C)o2)cc1` (stereo not given): the viability is 81% in assay [1]; 81% (inactive) in assay [3]; 86.4% (inactive) in assay [4]; 103% (inactive) in assay [5]; 83.6% in assay [6] (setting [9]); 103% in assay [6] (setting [10]). The Her2 level in assay [2] was 84.5% (inactive). Besides, the differential viability (reversal) in assay [6] (H69AR cells + 2 uM doxorubicin) was 19.8% (inactive). Also, the inhibition in assay [7] was -5.2% (inactive); in assay [8] it was 0.97% (inactive).
Regarding `CCOC(=O)c1c(C)c(C(=O)NCC2CCCO2)c(C)n1C` (stereo not given), the viability in assay [1] was 100%; in assay [3] it was 100% (inactive); in assay [4] it was 83.5% (inactive); in assay [5], 92.2% (inactive); in assay [6] (setting [9]), 80.3%; in assay [6] (setting [10]), 92.2%. In addition, the Her2 level in assay [2] is 82.5% (inactive). In assay [6] (H69AR cells + 2 uM doxorubicin), the differential viability (reversal) was 11.9% (inactive). In addition, the inhibition in assay [7] is -1.71% (inactive); in assay [8], 1.59% (inactive).
Regarding `COc1cccc(C(c2nnnn2CCc2ccccc2)N2CCN(c3ccccc3)CC2)c1OC` (stereo not given), the viability in assay [1] was 91%; in assay [3], 91% (inactive); in assay [4] it was 109% (inactive); in assay [5], 83.1% (inactive); in assay [6] (setting [9]), 91%; in assay [6] (setting [10]) it was 83.1%. Further, the Her2 level in assay [2] is 88% (inactive). Further, the differential viability (reversal) in assay [6] (H69AR cells + 2 uM doxorubicin) was -7.96% (inactive). Moreover, the inhibition was 13.1% (inactive) in assay [7] and -1.13% (inactive) in assay [8].
In the case of `O=C(COc1nnc2ccccn12)N1CCN(S(=O)(=O)c2ccccc2)CC1`, the viability in assay [1] is 107%; in assay [3], 107% (inactive); in assay [4], 98.8% (inactive); in assay [5], 97.2% (inactive); in assay [6] (setting [9]), 84%; in assay [6] (setting [10]) it was 97.2%. Moreover, the Her2 level in assay [2] is 86% (inactive). In addition, the differential viability (reversal) in assay [6] (H69AR cells + 2 uM doxorubicin) is 13.2% (inactive). In addition, the inhibition in assay [7] is -5.13% (inactive); in assay [8] it was -5.09% (inactive).
With `COc1ccc(N2CCN(c3ncnc4c3cnn4-c3ccc(C)cc3C)CC2)cc1`, the viability in assay [1] is 81%; in assay [3], 81% (inactive); in assay [4], 87.1% (inactive); in assay [5], 66.2% (inactive); in assay [6] (setting [9]) it was 19.4%; in assay [6] (setting [10]) it was 66.2%. Also, in assay [2], the Her2 level was 72.5% (inactive). The differential viability (reversal) in assay [6] (H69AR cells + 2 uM doxorubicin) is 46.8% (inactive). In addition, the values for the inhibition in assay [7] and in assay [8] were -1.58% (inactive) and -1.29% (inactive), respectively.
On to `Cc1ccc(S(=O)(=O)N(CC(=O)N2CCOCC2)CC(=O)N2CCOCC2)cc1`, for which the viability in assay [1] was 104%; in assay [3], 104% (inactive); in assay [4], 110% (inactive); in assay [5], 107% (inactive); in assay [6] (setting [9]), 101%; in assay [6] (setting [10]), 107%. Besides, the Her2 level in assay [2] is 87% (inactive). In assay [6] (H69AR cells + 2 uM doxorubicin), the differential viability (reversal) is 5.66% (inactive). The inhibition is -4.87% (inactive) in assay [7] and 3.17% (inactive) in assay [8].
Consider `COC(=O)Nc1ccc(NC(C)=O)cc1`, for which the viability in assay [1] is 96%; in assay [3], 96% (inactive); in assay [4] it was 103% (inactive); in assay [5] it was 91% (inactive); in assay [6] (setting [9]) it was 82.1%; in assay [6] (setting [10]), 91%. For the same compound, in assay [2], the Her2 level was 116% (inactive). Further, in assay [6] (H69AR cells + 2 uM doxorubicin), the differential viability (reversal) was 8.88% (inactive). Besides, the inhibition is 5.84% (inactive) in assay [7] and -8.36% (inactive) in assay [8].
For `COC(=O)CSc1nc(C)c(C(C)=O)cc1C#N`, the viability in assay [1] was 92%; in assay [3], 92% (inactive); in assay [4] it was 111% (inactive); in assay [5] it was 90.1% (inactive); in assay [6] (setting [9]) it was 80.4%; in assay [6] (setting [10]) it was 90.1%. Also, in assay [2], the Her2 level is 90.5% (inactive). Besides, in assay [6] (H69AR cells + 2 uM doxorubicin), the differential viability (reversal) is 9.68% (inactive). Also, the inhibition is -0.93% (inactive) in assay [7] and -0.65% (inactive) in assay [8].
For the compound `COc1ccc(-c2nc(C#N)c(N3CCN(c4ccccc4)CC3)o2)cc1`, the viability is 94.5% in assay [1]; 94.5% (inactive) in assay [3]; 94.7% (inactive) in assay [4]; 105% (inactive) in assay [5]; 93.8% in assay [6] (setting [9]); 105% in assay [6] (setting [10]). Also, the Her2 level in assay [2] is 98.5% (inactive). Moreover, in assay [6] (H69AR cells + 2 uM doxorubicin), the differential viability (reversal) is 11.7% (inactive). Besides, the inhibition in assay [7] was -2.05% (inactive); in assay [8], 3.33% (inactive).
